Publication PMC5901702 (Journal of biomolecular screening, 2012)

Experiments:
[1] = target: T1, rat IDE (Rattus norvegicus, UniProt P35559); test: ATP effect on rat IDE activity and activators; type: biochemical; conditions: Tris/BSA, 1 mM ATP
T1 sequence (P35559 1-1019): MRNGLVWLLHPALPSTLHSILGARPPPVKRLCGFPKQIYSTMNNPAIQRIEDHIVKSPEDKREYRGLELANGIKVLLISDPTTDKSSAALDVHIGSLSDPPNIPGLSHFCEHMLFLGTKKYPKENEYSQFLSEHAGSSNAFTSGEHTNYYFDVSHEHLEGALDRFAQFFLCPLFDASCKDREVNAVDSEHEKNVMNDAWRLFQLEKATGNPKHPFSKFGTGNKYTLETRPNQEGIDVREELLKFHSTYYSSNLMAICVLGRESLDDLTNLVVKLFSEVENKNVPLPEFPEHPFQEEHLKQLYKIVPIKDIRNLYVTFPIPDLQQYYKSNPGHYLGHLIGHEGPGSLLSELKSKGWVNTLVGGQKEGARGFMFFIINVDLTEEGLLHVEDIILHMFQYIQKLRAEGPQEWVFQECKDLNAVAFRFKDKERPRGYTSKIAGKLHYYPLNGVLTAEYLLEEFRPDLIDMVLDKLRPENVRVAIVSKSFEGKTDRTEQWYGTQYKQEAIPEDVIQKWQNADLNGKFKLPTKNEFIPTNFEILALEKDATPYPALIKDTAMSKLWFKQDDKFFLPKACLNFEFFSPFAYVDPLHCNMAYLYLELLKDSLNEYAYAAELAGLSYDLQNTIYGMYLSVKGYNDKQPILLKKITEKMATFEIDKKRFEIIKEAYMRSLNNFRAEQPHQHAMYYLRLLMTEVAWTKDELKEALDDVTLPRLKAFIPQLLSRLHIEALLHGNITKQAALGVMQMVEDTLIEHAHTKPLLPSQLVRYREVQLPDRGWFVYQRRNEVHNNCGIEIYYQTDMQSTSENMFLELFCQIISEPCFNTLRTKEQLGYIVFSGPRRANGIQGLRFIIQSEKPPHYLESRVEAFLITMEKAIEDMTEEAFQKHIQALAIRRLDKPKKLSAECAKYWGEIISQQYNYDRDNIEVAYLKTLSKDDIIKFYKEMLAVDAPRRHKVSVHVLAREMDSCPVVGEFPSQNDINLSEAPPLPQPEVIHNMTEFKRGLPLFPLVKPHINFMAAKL
Procedure, shortened: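 Rat IDE (87.7 nM) with 50 µM a-factor–based internally quenched fluorogenic substrate in 50 mM Tris pH 7.5 containing BSA and 1 mM ATP. Compounds were used at optimal levels taken from Tris/BSA dose-response curves. ATP titration (0–10 mM) was also run in 0.1 M KPi pH 7.6 or Tris/BSA. Activity is % of water- or DMSO-treated control, n = 4.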

[2] = target: T1, rat IDE; test: Thermal melt; type: binding; conditions: 100 µM compound; rat IDE 0.5 µM; 28 to 70 °C
Procedure, shortened: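 Thermal shift: recombinant rat IDE (0.5 µM) with 5× SYPRO Orange in 0.1 M KPi pH 7.6, plus DMSO or compound (100 µM). Samples were held 60 min in the dark at room temperature under mineral oil, then heated 28–70 °C in 1–3 °C steps. Fluorescence was read at 465/590 nm. Tm came from a four-parameter variable-slope sigmoidal fit.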

| Structure (SMILES) | activation over the ATP-only condition ([1]; compound 125 µM) | shift in thermal melting profile (Tm) of IDE [2] | % activity relative to ATP-only condition ([1]; compound 500 µM) [%] |
| --- | --- | --- | --- |
| O=S(=O)(O)c1cc(O)c2c(O)c(N=Nc3cccc4ccccc34)c(S(=O)(=O)O)cc2c1 [Compound 3] | approximately 25% | substantial shift in the melting profile | – |
| Nc1nc(SCc2ccccc2Cl)cc(C(=O)O)n1 [Compound 5] | – | – | > 250 |
